Experimental data of several laboratories.
Protocols differ between the studies behind these lines.
Observed: cell growth or viability

Compound | cell line | test | setting | measurement | result
CNc1ncc2c(/C=C/C(=O)N3CCC(N(C)C)CC3)nn(CC3CCCC3)c2n1 | OE33 | resazurin | 5 days | EC50 | 15 µM
O=C(Nc1ccc(Oc2nnc(-c3ccc(Cl)cc3)c3ccccc23)cc1)c1ccccc1 | HepG2 | MTT | 0.156 µM | cell death | 45.6%
Nc1ncnc2c1c(/C=C/C(=O)N1CCC(c3ccccc3)CC1)nn2CC1CCCC1 | OE33 | resazurin | 5 days | EC50 | > 30 µM
CC(C)(C)c1cnc(CSc2cnc(NC(=O)C3CCN(CCCCCCCCSc4cccc5c4CN(C4CCC(=O)NC4=O)C5=O)CC3)s2)o1 (stereo not drawn) | HH | CCK-8 | 50 nM | viability | 90.8%
C=CC(=O)NC1CCN(c2ncc3ncnc(Nc4ccc(Oc5ccc6c(c5)ncn6C)c(C)c4)c3n2)CC1 | PANC-03-27 | – | – | EC50 | 0.0333 µM
CNc1ncc2c(/C=C/C(=O)N3CCC(OC)CC3)nn(Cc3ccc(C)cc3)c2n1 | OE33 | resazurin | 5 days | EC50 | 2.49 µM
CC(=NNC(N)=S)c1ccc(Nc2nnc(-c3ccc(Cl)cc3)c3ccccc23)cc1 | HepG2 | MTT | 78 nM, 24 h | viability | 95.6%
Nc1ncnc2c1c(/C=C/C(=O)O)nn2CC1CCCC1 | OE33 | resazurin | 5 days | EC50 | > 30 µM
CC(C)(C)c1cnc(CSc2cnc(NC(=O)C3CCN(CCCCCCCCSc4cccc5c4C(=O)N(C4CCC(=O)NC4=O)C5=O)CC3)s2)o1 (stereo not drawn) | HH | CCK-8 | 10 nM | viability | 98.2%
CC(=NNC(=O)c1ccccc1)c1ccc(Nc2nnc(-c3ccc(Cl)cc3)c3ccccc23)cc1 | HepG2 | MTT | 2.5 µM | cell death | 95.8%
CC(C)(C)c1cnc(CSc2cnc(NC(=O)C3CCN(CCCCSc4cccc5c4C(=O)N(C4CCC(=O)NC4=O)C5=O)CC3)s2)o1 (stereo not drawn) | HH | CCK-8 | 0.1 µM | viability | 97.9%
S=C(Nc1ccccc1)Nc1ccc(Oc2nnc(-c3ccc(Cl)cc3)c3ccccc23)cc1 | HepG2 | MTT | 10 µM, 24 h | viability | 2.77%
